ChEMBL document CHEMBL5329210, “Novel piperazine-1,2,3-triazole leads for the potential treatment of pancreatic cancer” (RSC Med Chem, 2023)

How the values were obtained:
[1] = system: BXPC-3; experiment: Inhibition of cell growth of human BXPC-3 cells measured after 72 hrs by CCK8 assay; format: functional
Summary of the method: (§1)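 CCK-8 viability in human pancreatic cancer lines. Compounds were added over 100–0.05 μM 24 h after seeding, alongside a 0.5% DMSO vehicle. After 72 h, CCK-8 was incubated for 1 h at 37 °C. A450 minus A650 was expressed as % of vehicle. IC50 was taken from the dose-response curve. Seeding was 3×10^3/well for MiaPaCa2 and 7×10^3/well for BxPC3 and CFPAC-1. n = 3.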

[2] = system: ASPC1; experiment: Inhibition of cell growth of human ASPC1 cells measured after 72 hrs by CCK8 assay; format: functional
[3] = system: Capan-2; experiment: Inhibition of cell growth of human Capan-2 cells measured after 72 hrs by CCK8 assay; format: functional
[4] = system: PANC-1; experiment: Inhibition of cell growth of human PANC-1 cells measured after 72 hrs by CCK8 assay; format: functional
[5] = system: HPAC; experiment: Inhibition of cell growth of human HPAC cells measured after 72 hrs by CCK8 assay; format: functional
[6] = system: HT-29; experiment: Inhibition of cell growth of human HT-29 cells measured after 72 hrs by MTT assay; format: functional
Summary of the method: (§2)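 MTT read-out. Cancer lines were grown in DMEM with 10% FBS, glutamine and antibiotics. MCF10A was grown in DMEM:F12 with 5% horse serum, EGF, hydrocortisone, cholera toxin and insulin. Cells were plated in duplicate at 2500–4000/well, and drug was added 24 h later. After 72 h, absorbance was read at 540 nm. Single-point lines used 25 μM. GI50 is 50% growth inhibition versus untreated control. n = 3.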

[7] = system: MCF7; experiment: Inhibition of cell growth of human MCF7 cells measured after 72 hrs by MTT assay; format: functional; summary of the method: as §2
[8] = system: A2780; experiment: Inhibition of cell growth of human A2780 cells measured after 72 hrs by MTT assay; format: functional; summary of the method: as §2
[9] = system: BE(2)-C; experiment: Inhibition of cell growth of human BE2C cells measured after 72 hrs by MTT assay; format: functional; summary of the method: as §2
[10] = system: MIA PaCa-2; experiment: Inhibition of cell growth of human MIA PaCa-2 cells measured after 72 hrs by MTT assay; format: functional; summary of the method: as §2
[11] = Inhibition of cell growth of human MCF-10A cells measured after 72 hrs by MTT assay; format: toxicity, cell-based; summary of the method: as §2
[12] = system: HT-29; experiment: Inhibition of cell growth of human HT-29 cells at 25 uM measured after 72 hrs by MTT assay relative to control; format: functional; summary of the method: as §2
[13] = system: MCF7; experiment: Inhibition of cell growth of human MCF7 cells at 25 uM measured after 72 hrs by MTT assay relative to control; format: functional; summary of the method: as §2
[14] = system: A2780; experiment: Inhibition of cell growth of human A2780 cells at 25 uM measured after 72 hrs by MTT assay relative to control; format: functional; summary of the method: as §2
[15] = system: BE(2)-C; experiment: Inhibition of cell growth of human BE2C cells at 25 uM measured after 72 hrs by MTT assay relative to control; format: functional; summary of the method: as §2
[16] = system: MIA PaCa-2; experiment: Inhibition of cell growth of human MIA PaCa-2 cells at 25 uM measured after 72 hrs by MTT assay relative to control; format: functional; summary of the method: as §2
[17] = system: BXPC-3; experiment: Inhibition of cell growth of human BXPC-3 cells at 25 uM measured after 72 hrs by MTT assay relative to control; format: functional; summary of the method: as §2
[18] = system: ASPC1; experiment: Inhibition of cell growth of human ASPC1 cells at 25 uM measured after 72 hrs by MTT assay relative to control; format: functional; summary of the method: as §2
[19] = system: Capan-2; experiment: Inhibition of cell growth of human Capan-2 cells at 25 uM measured after 72 hrs by MTT assay relative to control; format: functional; summary of the method: as §2
[20] = system: PANC-1; experiment: Inhibition of cell growth of human PANC-1 cells at 25 uM measured after 72 hrs by MTT assay relative to control; format: functional; summary of the method: as §2
[21] = system: HPAC; experiment: Inhibition of cell growth of human HPAC cells at 25 uM measured after 72 hrs by MTT assay relative to control; format: functional; summary of the method: as §2
[22] = Inhibition of cell growth of human MCF-10A cells at 25 uM measured after 72 hrs by MTT assay relative to control; format: toxicity, cell-based; summary of the method: as §2
[23] = system: BXPC-3; experiment: Inhibition of cell growth of human BXPC-3 cells measured after 72 hrs by MTT assay; format: functional; summary of the method: as §2
[24] = system: ASPC1; experiment: Inhibition of cell growth of human ASPC1 cells measured after 72 hrs by MTT assay; format: functional; summary of the method: as §2
[25] = system: Capan-2; experiment: Inhibition of cell growth of human Capan-2 cells measured after 72 hrs by MTT assay; format: functional; summary of the method: as §2
[26] = system: PANC-1; experiment: Inhibition of cell growth of human PANC-1 cells measured after 72 hrs by MTT assay; format: functional; summary of the method: as §2
[27] = system: HPAC; experiment: Inhibition of cell growth of human HPAC cells measured after 72 hrs by MTT assay; format: functional; summary of the method: as §2
[28] = Inhibition of cell growth of human pancreatic cancer cells measured after 72 hrs by CCK8 assay; format: functional; summary of the method: as §1
[29] = system: U-87 MG; experiment: Inhibition of cell growth of human U87 cells measured after 72 hrs by MTT assay; format: functional, U-87MG ATCC; summary of the method: as §2
[30] = system: BXPC-3; experiment: Inhibition of cell growth of human BXPC-3 cells at 25 uM measured after 72 hrs by CCK8 assay relative to control; format: functional
Summary of the method: (§3)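 Single 25 μM exposure, read by CCK-8, n = 3, relative to control. Seeding was 3×10^3/well for MiaPaCa2, 7×10^3/well for BxPC3 (in RPMI-1640/10% FBS) and 1×10^4/well for HPDE (in KSFM with rEGF/BPE). After 24 h attachment, cells were exposed for 72 h. CCK-8 was then incubated for 1 h, and A450 minus A650 was compared with 0.5% DMSO.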

[31] = system: NCI-H460; experiment: Inhibition of cell growth of human NCI-H460 cells measured after 72 hrs by MTT assay; format: functional; summary of the method: as §2
[32] = system: A-431; experiment: Inhibition of cell growth of human A-431 cells measured after 72 hrs by MTT assay; format: functional; summary of the method: as §2
[33] = system: DU-145; experiment: Inhibition of cell growth of human DU-145 cells measured after 72 hrs by MTT assay; format: functional; summary of the method: as §2
[34] = Inhibition of cell growth of human SJG2 cells measured after 72 hrs by MTT assay; format: functional; conditions: SJ-G2; summary of the method: as §2
[35] = system: MIA PaCa-2; experiment: Inhibition of cell growth of human MIA PaCa-2 cells at 25 uM measured after 72 hrs by CCK8 assay relative to control; format: functional; summary of the method: as §3
[36] = Inhibition of cell growth of human HPDE cells at 25 uM measured after 72 hrs by CCK8 assay relative to control; format: toxicity, cell-based; summary of the method: as §3

SMILES | GI50 [6] [µM] | GI50 [7] [µM] | GI50 [8] [µM] | GI50 [10] [µM] | GI50 [23] [µM] | GI50 [24] [µM] | GI50 [26] [µM] | GI50 [29] [µM] | GI50 [31] [µM] | GI50 [32] [µM] | GI50 [33] [µM] | GI50 [9] [µM] | GI50 at 72 h [11] [µM] | GI50 [25] [µM] | GI50 [27] [µM] | inhibition at 25 µM [30] [%] | GI50 [34] [µM] | inhibition at 25 µM [35] [%] | inhibition at 72 h, 25 µM [36] [%] | further results
Cc1ccc(-c2cn(CCCN3CCN(S(=O)(=O)c4ccc(C(F)(F)F)cc4)CC3)nn2)cc1 | – | – | – | – | – | – | – | – | – | – | – | – | – | – | – | – | – | – | – | GI50 [1]: 4 µM; GI50 [2]: 7.3 µM; GI50 [3]: 5 µM; GI50 [4]: 6.1 µM; GI50 [5]: 5 µM
COc1ccc(-c2cn(CCCN3CCN(S(=O)(=O)c4ccc(C(F)(F)F)cc4)CC3)nn2)cc1 | 8.6 | 6.1 | 6.2 | 7.8 | 12 | 14 | 5.2 | – | – | – | – | 6.4 | 4.9 | 8.4 | 16 | – | – | – | – | –
CC(C)(C)c1ccc(-c2cn(CCCNCCNS(=O)(=O)c3cc(C(F)(F)F)cc(C(F)(F)F)c3)nn2)cc1 | – | – | – | – | – | – | – | – | – | – | – | – | – | – | – | – | – | – | – | GI50 [28]: 1100 nM
COc1cccc(-c2cn(CCCN3CCN(S(=O)(=O)c4ccccc4)CC3)nn2)c1 | 28 | 35 | 40 | > 50 | – | – | – | > 50 | > 50 | > 50 | > 50 | > 50 | > 50 | – | – | < 10 | 42 | < 10 | 15.8 | –
COc1ccccc1-c1cn(CCCN2CCN(S(=O)(=O)c3ccc(C(F)(F)F)cc3)CC2)nn1 | 0.47 | 0.36 | 0.8 | 0.64 | 0.48 | 0.61 | 0.68 | – | – | – | – | 0.59 | 1 | 0.56 | 0.43 | – | – | – | – | –

Now from value to compound, other results behind:

GI50 [6] [µM] | GI50 [7] [µM] | GI50 [8] [µM] | GI50 [10] [µM] | GI50 [23] [µM] | GI50 [24] [µM] | GI50 [26] [µM] | GI50 [29] [µM] | GI50 [31] [µM] | GI50 [32] [µM] | GI50 [33] [µM] | SMILES | GI50 [9] [µM] | GI50 at 72 h [11] [µM] | GI50 [25] [µM] | GI50 [27] [µM] | inhibition at 25 µM [30] [%] | GI50 [34] [µM] | inhibition at 25 µM [35] [%] | inhibition at 72 h, 25 µM [36] [%] | further results
10 | 9.2 | 14 | > 50 | > 50 | > 50 | > 50 | – | – | – | – | O=S(=O)(c1ccccc1C(F)(F)F)N1CCN(CCCn2cc(-c3ccc(Br)cc3)nn2)CC1 | 38 | 12 | 23 | > 50 | – | – | – | – | inhibition at 25 µM [12]: 92%; inhibition at 25 µM [13]: 87%; inhibition at 25 µM [14]: 68%; inhibition at 25 µM [15]: 58%; inhibition at 25 µM [16]: 70%; inhibition at 25 µM [17]: < 10%; inhibition at 25 µM [18]: 51%; inhibition at 25 µM [19]: 65%; inhibition at 25 µM [20]: 53%; inhibition at 25 µM [21]: 42%; inhibition at 72 h, 25 µM [22]: 72%
18 | 14 | 20 | > 50 | – | – | – | > 50 | 35 | 40 | 25 | COc1cccc(-c2cn(CCCN3CCN(S(=O)(=O)c4ccc(Br)cc4)CC3)nn2)c1 | 20 | 29 | – | – | 10.7 | 23 | < 10 | 32.6 | –
23 | 28 | 21 | > 50 | – | – | – | > 50 | > 50 | > 50 | > 50 | COc1cccc(-c2cn(CCCN3CCN(S(=O)(=O)c4ccc(C(F)(F)F)cc4)CC3)nn2)c1 | > 50 | 39 | – | – | < 10 | > 50 | < 10 | 29 | –
22 | 33 | 29 | > 50 | – | – | – | > 50 | > 50 | > 50 | > 50 | COc1cccc(-c2cn(CCCN3CCN(S(=O)(=O)c4ccc(C)cc4)CC3)nn2)c1 | > 50 | > 50 | – | – | < 10 | > 50 | < 10 | 45 | –
